Active and inactive are the calls of the source. The rule behind the calls is not given here.
Experiments:
[1] = Selectivity ratio of IC50 for human U87MG cells to IC50 for human MKN45 cells; type: ADME, cell-based; settings: u-87mg atcc
[2] = Selectivity ratio of IC50 for human NCI-H292 cells to IC50 for mouse BAF3 cells expressing TPR-MET; type: ADME, cell-based
How it was run: (§1)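 Both IC50s in each ratio come from one proliferation assay. Cells were seeded and exposed the next day to a range of concentrations for 72 h, then read by SRB or MTT. IC50s were fitted by four-parameter concentration–response, with each concentration at least in triplicate and at least 2 experiments. BaF3/TPR-Met is murine pre-B BaF3 transfected with TPR-MET and puromycin-selected.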

[3] = target: TPR/MET fusion protein (Mus musculus) (UniProt P16056+F6ZDS4); test: Inhibition of TPR-MET in mouse BAF3 cells assessed as reduction in AKT phosphorylation at Serine 473 at 10 nM after 1 hr by Western blot analysis; type: cell-based
How it was run: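 BaF3 stably expressing TPR-MET (puromycin-selected), grown with IL-3-conditioned medium. Treated 1 h at 37 °C, lysed in SDS sample buffer. 10% SDS-PAGE and immunoblot for phospho-c-Met, phospho-ERK1/2, phospho-AKT and totals; ECL detection.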

[4] = system: AGS; test: Antiproliferative activity against human AGS cells after 72 hrs by SRB or MTT assay; type: functional, cell-based
How it was run: (§2)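 Cells seeded, exposed next day to a range of concentrations for 72 h. Growth read by sulforhodamine B or MTT. IC50 from four-parameter concentration-response fit. Each concentration tested at least in triplicate, with at least 2 experiments.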

[5] = Selectivity ratio of IC50 for human NCI-H460 cells to IC50 for human EBC1 cells; type: ADME, cell-based; how it was run: as §1
[6] = Selectivity ratio of IC50 for human SPCA1 cells to IC50 for mouse BAF3 cells expressing TPR-MET; type: ADME, cell-based; settings: SPCA1 cells versus BAF3 cells expressing TPR-MET
[7] = Selectivity ratio of IC50 for human NCI-H292 cells to IC50 for human MKN45 cells; type: ADME, cell-based; how it was run: as §1
[8] = Selectivity ratio of IC50 for human SGC7901 cells to IC50 for human MKN45 cells; type: ADME, cell-based; settings: sgc-7901
How it was run: (§3)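 Each cell line was seeded in 96-well plates, then exposed the next day to a range of compound concentrations for 72 h. Growth was read by SRB or MTT assay, and IC50 was fitted by a four-parameter concentration-response curve. Each concentration was run at least in triplicate, in at least 2 experiments. BaF3/TPR-Met are murine pre-B BaF3 cells transfected with TPR-MET cDNA and selected in puromycin.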

[9] = Cmax in Sprague-Dawley rat at 10 mg/kg, po administered as single dose; type: ADME, organism-based; design: dose 10 mg/kg, route oral; settings: in vivo
How it was run: (§4)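 Male Sprague Dawley rats (n=3), single dose. iv 2 mg/kg in 1% DMA/9% Cremophor/90% saline. po 10 mg/kg in 0.5% CMC-Na. Where iv was 10 mg/kg: 10% DMSO/10% Tween 80/80% (40% PEG40); po in that case in 10% DMSO/5% Tween 80/85% saline.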

[10] = target: T1, Hepatocyte growth factor receptor (Homo sapiens, UniProt P08581); test: Inhibition of c-Met phosphorylation at Tyrosine 1234 in human EBC1 cells at 10 nM after 1 hr by Western blot analysis; type: cell-based
T1 sequence (P08581 whole entry): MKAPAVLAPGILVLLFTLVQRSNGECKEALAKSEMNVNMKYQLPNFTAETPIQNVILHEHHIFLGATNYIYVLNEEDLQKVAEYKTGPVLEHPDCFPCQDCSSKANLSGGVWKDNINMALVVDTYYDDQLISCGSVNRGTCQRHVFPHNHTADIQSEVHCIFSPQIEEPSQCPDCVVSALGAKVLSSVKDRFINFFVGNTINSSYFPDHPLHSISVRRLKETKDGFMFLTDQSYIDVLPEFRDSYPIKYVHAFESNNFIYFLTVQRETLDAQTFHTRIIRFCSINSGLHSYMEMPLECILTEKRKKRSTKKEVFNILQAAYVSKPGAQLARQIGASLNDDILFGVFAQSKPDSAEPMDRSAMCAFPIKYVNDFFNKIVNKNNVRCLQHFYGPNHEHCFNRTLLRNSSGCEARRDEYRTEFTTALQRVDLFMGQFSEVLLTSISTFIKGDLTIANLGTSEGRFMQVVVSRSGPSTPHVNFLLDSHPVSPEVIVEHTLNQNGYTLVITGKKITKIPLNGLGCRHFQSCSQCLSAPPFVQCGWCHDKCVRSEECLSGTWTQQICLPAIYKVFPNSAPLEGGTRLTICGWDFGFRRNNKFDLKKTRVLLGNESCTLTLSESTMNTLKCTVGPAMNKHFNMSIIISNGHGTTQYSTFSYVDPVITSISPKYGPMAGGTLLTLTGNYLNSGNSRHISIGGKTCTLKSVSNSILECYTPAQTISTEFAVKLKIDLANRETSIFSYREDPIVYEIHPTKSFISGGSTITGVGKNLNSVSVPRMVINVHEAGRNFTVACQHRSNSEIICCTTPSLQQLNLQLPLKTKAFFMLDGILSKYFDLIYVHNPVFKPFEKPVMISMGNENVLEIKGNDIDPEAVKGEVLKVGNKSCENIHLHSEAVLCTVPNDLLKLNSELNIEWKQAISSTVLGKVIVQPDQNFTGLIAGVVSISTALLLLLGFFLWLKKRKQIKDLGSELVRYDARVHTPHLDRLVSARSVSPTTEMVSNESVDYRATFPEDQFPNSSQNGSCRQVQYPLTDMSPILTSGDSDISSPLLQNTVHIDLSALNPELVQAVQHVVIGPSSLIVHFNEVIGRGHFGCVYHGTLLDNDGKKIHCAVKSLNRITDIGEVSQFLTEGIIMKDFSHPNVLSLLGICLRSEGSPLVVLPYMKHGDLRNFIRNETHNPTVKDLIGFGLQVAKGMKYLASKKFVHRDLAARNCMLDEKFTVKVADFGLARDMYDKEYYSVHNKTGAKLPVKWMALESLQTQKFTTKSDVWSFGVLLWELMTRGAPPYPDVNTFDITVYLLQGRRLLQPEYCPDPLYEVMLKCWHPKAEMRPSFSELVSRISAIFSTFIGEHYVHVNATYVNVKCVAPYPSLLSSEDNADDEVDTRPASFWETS
How it was run: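 EBC-1 or MKN45 cells treated with compound 1 h at 37 °C without HGF, then lysed in 1× SDS sample buffer. Lysates run on 10% SDS-PAGE and transferred to nitrocellulose. Probed with antibodies to c-Met, phospho-c-Met, phospho-ERK1/2, phospho-AKT, AKT and GAPDH, then HRP secondary. ECL detection.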

[11] = system: Epidermal growth factor receptor (Homo sapiens), P00533 [L858R,T790M]; test: Inhibition of EGFR T790M/L858R double mutant (unknown origin) using poly (Glu, Tyr) 4:1 as substrate at 1000 nM incubated for 60 mins by ELISA relative to control; type: protein assay
Chain of Epidermal growth factor receptor (Homo sapiens), P00533 [L858R,T790M] (P00533 whole entry T790M/L858R, looked up): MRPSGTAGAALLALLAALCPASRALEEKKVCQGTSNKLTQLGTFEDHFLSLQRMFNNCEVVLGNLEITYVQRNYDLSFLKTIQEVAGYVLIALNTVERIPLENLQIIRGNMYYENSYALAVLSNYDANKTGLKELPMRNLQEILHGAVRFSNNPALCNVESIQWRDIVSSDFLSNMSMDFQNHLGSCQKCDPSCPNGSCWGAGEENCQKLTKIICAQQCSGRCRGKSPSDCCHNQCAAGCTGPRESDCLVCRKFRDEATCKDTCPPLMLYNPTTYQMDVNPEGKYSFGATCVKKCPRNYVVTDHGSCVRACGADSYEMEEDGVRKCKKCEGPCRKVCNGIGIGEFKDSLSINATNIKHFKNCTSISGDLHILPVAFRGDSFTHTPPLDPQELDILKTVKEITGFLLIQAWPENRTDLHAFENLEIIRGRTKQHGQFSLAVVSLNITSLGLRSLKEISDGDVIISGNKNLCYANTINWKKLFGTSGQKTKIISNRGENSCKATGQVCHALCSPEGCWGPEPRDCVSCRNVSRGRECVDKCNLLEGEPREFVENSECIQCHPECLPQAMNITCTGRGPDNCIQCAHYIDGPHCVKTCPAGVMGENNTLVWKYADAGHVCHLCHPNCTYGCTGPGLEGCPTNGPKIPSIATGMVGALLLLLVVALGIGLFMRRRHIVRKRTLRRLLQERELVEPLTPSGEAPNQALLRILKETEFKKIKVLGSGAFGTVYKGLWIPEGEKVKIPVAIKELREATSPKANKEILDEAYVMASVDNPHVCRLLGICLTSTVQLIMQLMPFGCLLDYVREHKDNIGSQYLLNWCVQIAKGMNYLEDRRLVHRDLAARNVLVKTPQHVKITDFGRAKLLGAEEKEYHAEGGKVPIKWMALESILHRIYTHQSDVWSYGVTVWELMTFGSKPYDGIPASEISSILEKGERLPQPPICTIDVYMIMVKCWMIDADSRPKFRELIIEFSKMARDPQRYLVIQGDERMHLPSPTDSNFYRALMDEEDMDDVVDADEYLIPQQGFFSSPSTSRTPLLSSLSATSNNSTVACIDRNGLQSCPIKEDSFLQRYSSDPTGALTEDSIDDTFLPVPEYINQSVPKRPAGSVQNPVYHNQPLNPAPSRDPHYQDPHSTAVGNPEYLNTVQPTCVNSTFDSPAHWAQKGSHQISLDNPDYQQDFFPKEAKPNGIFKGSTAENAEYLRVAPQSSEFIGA
How it was run: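 Recombinant kinase, ELISA on a poly(Glu,Tyr)4:1 coat (20 μg/mL). 10 μmol/L ATP in HEPES pH 7.4 with MgCl2, MnCl2, Na3VO4 and DTT; 1% DMSO. Reaction 60 min at 37 °C. Phosphotyrosine detected with PY99 and HRP anti-mouse IgG, o-phenylenediamine substrate, A490. Inhibition % versus DMSO control; two separate experiments.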

[12] = Selectivity ratio of IC50 for human HCT116 cells to IC50 for mouse BAF3 cells expressing TPR-MET; type: ADME, cell-based; how it was run: as §1
[13] = Antiproliferative activity against human SGC7901 cells after 72 hrs by SRB or MTT assay; type: functional, cell-based; settings: SGC-7901, 72 h; how it was run: as §2
[14] = Half life in Sprague-Dawley rat at 2 mg/kg, iv administered as single dose; type: ADME, organism-based; settings: in vivo; how it was run: as §4
[15] = Antitumor activity against human MKN45 cells xenografted in athymic nude mouse assessed as tumor growth inhibition at 12.5 mg/kg, po bid for 21 days measured twice a week during compound dosing relative to control; type: functional; settings: MKN-45, po, 504 h, read-out: TGI
How it was run: (§5)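 Nude mice bearing s.c. tumours. Cells were first grown s.c. to 700–800 mm³, then 1.5 mm³ fragments were transplanted s.c. into the right flank. Mice were randomised at 100–200 mm³ (n=6 treated, n=12 vehicle) and dosed orally twice daily for 21 days. Caliper measurement twice weekly; TV = length×width²/2. TGI taken on the final day versus vehicle; Student's t test.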

[16] = target: T1, Hepatocyte growth factor receptor; test: Inhibition of c-Met in HGF stimulated human U87MG cells assessed as reduction in AKT phosphorylation at Serine 473 at 10 nM after 1 hr by Western blot analysis; type: cell-based; settings: U-87MG ATCC
How it was run: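 U87MG cells serum-starved 24 h, treated 1 h at 37 °C, then stimulated with HGF 100 ng/mL for 15 min. Lysed in SDS buffer, run on 10% SDS-PAGE and immunoblotted for phospho-ERK1/2 and phospho-AKT; ECL detection.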

[17] = target: Tyrosine-protein kinase receptor TYRO3 (Homo sapiens, UniProt Q06418); test: Inhibition of recombinant TYRO3 (unknown origin) using poly (Glu, Tyr) 4:1 as substrate incubated for 60 mins by ELISA
[18] = target: Proto-oncogene tyrosine-protein kinase ROS (Homo sapiens) (UniProt P08922); test: Inhibition of recombinant ROS1 (unknown origin) using poly (Glu, Tyr) 4:1 as substrate at 1000 nM incubated for 60 mins by ELISA relative to control
Chain of Proto-oncogene tyrosine-protein kinase ROS (Homo sapiens) (P08922 whole entry): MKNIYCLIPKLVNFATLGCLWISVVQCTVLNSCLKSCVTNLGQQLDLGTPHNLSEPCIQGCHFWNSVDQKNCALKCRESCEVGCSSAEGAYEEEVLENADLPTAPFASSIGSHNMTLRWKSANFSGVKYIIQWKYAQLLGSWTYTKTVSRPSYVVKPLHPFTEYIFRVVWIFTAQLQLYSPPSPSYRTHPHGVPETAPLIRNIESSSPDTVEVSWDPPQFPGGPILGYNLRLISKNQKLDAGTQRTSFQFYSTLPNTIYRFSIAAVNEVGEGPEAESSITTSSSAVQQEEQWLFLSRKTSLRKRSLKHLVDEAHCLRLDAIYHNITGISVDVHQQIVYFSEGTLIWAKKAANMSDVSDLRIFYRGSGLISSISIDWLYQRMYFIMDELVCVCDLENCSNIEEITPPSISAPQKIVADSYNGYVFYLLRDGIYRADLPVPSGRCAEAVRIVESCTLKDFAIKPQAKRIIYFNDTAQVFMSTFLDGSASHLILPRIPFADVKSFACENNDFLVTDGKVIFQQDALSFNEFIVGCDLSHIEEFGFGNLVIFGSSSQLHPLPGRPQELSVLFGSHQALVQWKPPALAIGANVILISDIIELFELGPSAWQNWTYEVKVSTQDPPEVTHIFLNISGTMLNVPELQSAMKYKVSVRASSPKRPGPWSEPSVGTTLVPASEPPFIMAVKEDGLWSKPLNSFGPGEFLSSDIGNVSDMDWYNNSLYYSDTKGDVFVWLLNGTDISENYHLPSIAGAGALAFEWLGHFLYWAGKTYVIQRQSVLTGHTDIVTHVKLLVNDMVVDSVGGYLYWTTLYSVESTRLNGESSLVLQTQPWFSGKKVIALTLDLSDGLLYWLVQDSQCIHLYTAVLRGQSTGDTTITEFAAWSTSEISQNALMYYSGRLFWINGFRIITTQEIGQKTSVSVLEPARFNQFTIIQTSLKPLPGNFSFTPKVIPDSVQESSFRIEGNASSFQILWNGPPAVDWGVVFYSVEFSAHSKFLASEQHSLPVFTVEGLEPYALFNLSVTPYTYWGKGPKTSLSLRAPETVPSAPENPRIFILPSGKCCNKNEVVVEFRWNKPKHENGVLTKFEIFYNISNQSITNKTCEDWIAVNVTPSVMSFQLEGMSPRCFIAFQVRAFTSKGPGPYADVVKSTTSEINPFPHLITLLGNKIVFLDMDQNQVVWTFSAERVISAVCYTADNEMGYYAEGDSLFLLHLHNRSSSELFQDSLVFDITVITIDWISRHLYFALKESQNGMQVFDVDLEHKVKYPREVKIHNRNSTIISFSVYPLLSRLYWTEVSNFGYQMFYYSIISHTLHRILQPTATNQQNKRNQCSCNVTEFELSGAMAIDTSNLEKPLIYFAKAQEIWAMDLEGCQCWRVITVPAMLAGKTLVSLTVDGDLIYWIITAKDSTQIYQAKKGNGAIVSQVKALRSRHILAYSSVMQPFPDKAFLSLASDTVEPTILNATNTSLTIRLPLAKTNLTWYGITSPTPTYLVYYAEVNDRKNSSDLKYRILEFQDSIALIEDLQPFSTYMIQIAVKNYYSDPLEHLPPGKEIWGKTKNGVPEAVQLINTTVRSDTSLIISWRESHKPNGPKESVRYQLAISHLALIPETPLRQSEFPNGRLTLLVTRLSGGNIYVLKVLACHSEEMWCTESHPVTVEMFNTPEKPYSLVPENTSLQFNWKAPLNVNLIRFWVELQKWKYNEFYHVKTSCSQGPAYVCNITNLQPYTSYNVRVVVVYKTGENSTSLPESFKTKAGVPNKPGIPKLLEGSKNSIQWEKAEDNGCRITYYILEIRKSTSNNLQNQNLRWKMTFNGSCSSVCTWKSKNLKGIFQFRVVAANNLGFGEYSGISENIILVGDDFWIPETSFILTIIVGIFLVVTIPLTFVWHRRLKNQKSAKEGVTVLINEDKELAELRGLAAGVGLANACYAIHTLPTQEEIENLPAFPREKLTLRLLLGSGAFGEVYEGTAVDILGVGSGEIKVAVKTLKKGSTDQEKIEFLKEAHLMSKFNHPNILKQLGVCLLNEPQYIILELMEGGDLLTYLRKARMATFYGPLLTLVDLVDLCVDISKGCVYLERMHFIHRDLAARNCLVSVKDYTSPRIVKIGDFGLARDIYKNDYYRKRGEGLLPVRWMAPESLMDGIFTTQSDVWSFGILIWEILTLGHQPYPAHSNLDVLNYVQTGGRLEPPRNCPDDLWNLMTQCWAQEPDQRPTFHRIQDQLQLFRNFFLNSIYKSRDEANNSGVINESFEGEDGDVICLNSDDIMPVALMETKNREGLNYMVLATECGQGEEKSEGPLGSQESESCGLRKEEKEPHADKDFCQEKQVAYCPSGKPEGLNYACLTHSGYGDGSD
How it was run: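 Recombinant tyrosine kinases assayed on wells precoated with poly(Glu,Tyr)4:1 (20 µg/mL). ATP 10 µmol/L in HEPES pH 7.4 buffer with MgCl2, MnCl2, Na3VO4 and DTT; compound in 1% DMSO, 1% DMSO as control. Reaction 60 min at 37 °C. Phosphotyrosine detected with PY99 and HRP anti-mouse, o-phenylenediamine, A490. Inhibition % relative to control; two experiments.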

[19] = Antitumor activity against human MKN45 cells xenografted in athymic nude mouse assessed as tumor growth inhibition at 6.25 mg/kg, po bid for 21 days measured twice a week during compound dosing relative to control; type: functional; settings: MKN-45, po, 504 h, read-out: TGI; how it was run: as §5
[20] = Selectivity ratio of IC50 for human SMMC7721 cells to IC50 for human EBC1 cells; type: ADME, cell-based; settings: smmc-7721; how it was run: as §3

## Fc1ccc(-c2cnc3nnc(C(F)(F)c4ccc5ncccc5c4)n3n2)cc1
[1]
  Ratio IC50: 10000
[2]
  Ratio IC50: 10000
[3]
  inhibition: Active
[4]
  IC50: > 10 µM
[5]
  Ratio IC50: 10000
[6]
  selectivity ratio: > 10000
[7]
  Ratio IC50: 10000
[8]
  Ratio IC50: > 10000
[9]
  Cmax: 0.869 µg/mL
[10]
  inhibition: Active
[11]
  inhibition: 28.9%
[12]
  Ratio IC50: 10000
[13]
  IC50: > 10 µM
[14]
  half-life: 1.23 h
[15]
  inhibition in vivo at 12.5 mg/kg: 80.1%
[16]
  inhibition: Active
[17]
  IC50: > 1 µM
[18]
  inhibition: 10.6%
[19]
  inhibition in vivo at 6.25 mg/kg: 46.8%
[20]
  Ratio IC50: 10000

Reference: ChEMBL document CHEMBL3797175, “Discovery of 6-(difluoro(6-(4-fluorophenyl)-[1,2,4]triazolo[4,3-b][1,2,4]triazin-3-yl)methyl)quinoline as a highly potent and selective c-Met inhibitor” (Eur J Med Chem, 2016)
